Measured values gathered from unrelated publications.
Lines come from different studies, so protocols differ.
Cell line: DU-145
Read-out: cell growth or viability

`O=C(O)C(c1c[nH]c2ccccc12)c1c[nH]c2ccccc12` has an IC50 of > 100 µM (MTT; 48 h).
`C[C@@H]1C[C@@H](c2cccc(F)c2)c2c(cc3ccccn23)C(=O)O1` (racemic) has an IC50 of > 100 µM (resazurin; 72 h).
With `O=C(O)/C=C/c1ccc(C(c2c[nH]c3ccccc23)c2c[nH]c3ccccc23)s1` the IC50 was 90 µM (MTT; 48 h).
The IC50 of `O=c1ccn(Cc2cn(-c3c4ccccc4nc4ccccc34)nn2)c(=O)[nH]1` is reported as 59.3 µM (MTT).
With `c1csc([I+]c2cccs2)c1` the IC50 was ~3.5 µM (trypan blue; 48 h).
With `CC(C)n1cc(C(c2ccc(/C=C/C(=O)O)s2)c2cn(C(C)C)c3ccccc23)c2ccccc21` the IC50 was 52 µM (MTT; 48 h).
The IC50 of `CC(C)C[C@H](NC(=O)[C@H](Cc1ccccc1)NC(=O)c1cnccn1)B(O)O` is reported as 0.017 µM (ATP luminescence).
With `COc1cc([C@H]2C[C@@H](C)OC(=O)c3cc4ccccn4c32)cc(OC)c1OC` (racemic) the IC50 was 36.9 µM (resazurin; 72 h).
With `COC1=CC(=O)N(C(=O)[C@@H](CCC(Cl)(Cl)Cl)NC(=O)C(C)(C)C)[C@@H]1CCC(Cl)(Cl)Cl` the IC50 was 20 µM (resazurin; 72 h).
`C[C@@H]1C[C@H](c2ccc(Br)cc2)c2c(cc3ccccn23)C(=O)O1` (racemic) has an IC50 of 34.4 µM (resazurin; 72 h).
The IC50 of `C[C@H]1O[C@@H](n2cc(F)c(=O)[nH]c2=O)[C@H](O)[C@@H]1O` is reported as > 50 µM (CCK-8; 48 h).
The IC50 of `Cc1cccc2c(C(c3ccc(/C=C/C(=O)O)s3)c3c[nH]c4c(C)cccc34)c[nH]c12` is reported as 64 µM (MTT; 48 h).
`C[C@@H]1C[C@@H](c2cccc(Cl)c2)c2c(cc3ccccn23)C(=O)O1` (racemic) has an IC50 of > 100 µM (resazurin; 72 h).
The IC50 of `Cc1ccc2[nH]cc(C(c3ccc(/C=C/C(=O)O)s3)c3c[nH]c4ccc(C)cc34)c2c1` is reported as > 100 µM (MTT; 48 h).
For `Cc1ccc(S(=O)(=O)OCC(=O)Nc2ccc(C(=O)O)c(O)c2)cc1`, the IC50 was 75 µM.
The IC50 of `COc1cc(C2Oc3cc([C@H]4Oc5cc(O)cc(O)c5C(=O)[C@@H]4O)ccc3OC2CO)ccc1O` (stereo partly shown) is reported as 21.9 µM (CCK-8; 72 h).
For `Cc1cc(=O)[nH]c(=O)n1Cc1cn(-c2c3ccccc3nc3ccccc23)nn1`, the IC50 was 26.1 µM (MTT).
`Cn1cc(C(c2cccc(/C=C/C(=O)O)c2)c2cn(C)c3ccccc23)c2ccccc21` gave an IC50 of > 100 µM (MTT; 48 h).
The IC50 of `C[C@@H]1C[C@H](c2ccccc2)c2c(cc3ccccn23)C(=O)O1` (racemic) is reported as > 100 µM (resazurin; 72 h).
`COc1cc(C(=O)c2csc(-c3ccccc3)n2)cc(OC)c1OC` gave an IC50 of 0.071 µM (SRB; 96 h).
`COc1cccc2c1C(=O)c1c(O)c3c(c(O)c1C2=O)C[C@@](O)(C(=O)CO)C[C@@H]3O[C@H]1C[C@H](N)[C@H](O)[C@H](C)O1` gave an IC50 of 0.095 µM (resazurin; 72 h).
With `O=C(O)c1ccc(C(c2c[nH]c3ccccc23)c2c[nH]c3ccccc23)cc1` the IC50 was > 100 µM (MTT; 48 h).
